# Experimental data gathered from unrelated publications.
# Protocols differ between the studies behind these lines.
# LCK: Tyrosine-protein kinase Lck (LCK, Homo sapiens, UniProt P06239)
# LCK phosphorylated: Tyrosine-protein kinase Lck, phosphorylated (LCK, Homo sapiens, UniProt P06239)
Compound,target,assay,conditions,quantity,value
C[C@@H](c1cccc(C#N)c1)n1cc(Cl)cc(C(N)=O)c1=N,LCK,"binding, competition with immobilised ligand",1 µM,remaining binding,90%
Cc1cn(-c2cc(NC(=O)c3ccc(C)c(Nc4nccc(-c5cccnc5)n4)c3)cc(C(F)(F)F)c2)cn1,LCK,"enzyme activity, inhibitor",0.5 µM,activity vs control,22.2%
CCCS(=O)(=O)Nc1ccc(F)c(C(=O)c2c[nH]c3ncc(-c4ccc(Cl)cc4)cc23)c1F,LCK,"enzyme activity, inhibitor",1 µM,inhibition,< 10%
Cc1cc(NC(=O)c2cccc3cc(-c4cccc5[nH]nc(N)c45)ccc23)ccc1F,LCK phosphorylated,"enzyme activity, inhibitor",0.1 µM,activity vs control,88%
COc1cc2ncnc(Nc3ccc(Oc4ccccc4)cc3C)c2cc1OC,LCK,"enzyme activity, inhibitor",1 µM,inhibition,92%
Cc1cc(-n2nc(Cc3cc(F)cc(C(F)(F)F)c3)nc2C)ccc1C(N)=O,LCK,"cell-free assay, competition with immobilised ligand",1 µM,remaining binding,100%
CSc1nc(C)c(-c2ccnc(Nc3ccc(N4CCOCC4)cc3)c2)[nH]1,LCK,"enzyme activity, inhibitor",10 µM,inhibition,15.8%
CNC(=O)c1cc2c(Oc3ccc(NC(=O)C4(C(=O)Nc5ccc(F)cc5)CC4)cc3)ccnc2cc1OC,LCK,"enzyme activity, inhibitor, radiometric",1 µM,inhibition,99%
CN(C)C1CCN(CC#Cc2nn(C3CCCC3)c3nc(NCc4ccccc4)ncc23)C1 (stereo not shown),LCK,"enzyme activity, inhibitor, FRET",0.1 µM,inhibition,17%
CNC(=O)c1ccccc1Nc1cc(Nc2ccc(N3CCOCC3)cc2OC)ncc1C(F)(F)F,LCK,"enzyme activity, inhibitor",1 µM,inhibition,> 50%
c1cc(-c2cnn3cc(-c4ccc(OCCN5CCCCC5)cc4)cnc23)ccn1,LCK,"enzyme activity, inhibitor",0.5 µM,activity vs control,51.8%
COc1cc(-c2cn(C3CCc4c(F)cccc4N(CC(F)(F)F)C3=O)nn2)ccc1-n1cnc(C)c1 (stereo not shown),LCK,"cell-free assay, competition with immobilised ligand",1 µM,remaining binding,100%
FC(F)(F)Oc1cccc(-c2cnc3ccc(-c4ccncc4)nn23)c1,LCK,"enzyme activity, inhibitor, radiometric",1 µM,activity vs control,35%
Cc1cnn2ncc(-c3ccnc(N(C)C)n3)c2c1,LCK,cell-free assay,1 µM,remaining signal,100%
CCS(=O)(=O)c1cc2cc(C[C@@](O)(CC(C)(C)c3ccc(F)cc3C(N)=O)C(F)(F)F)[nH]c2cn1,LCK,"cell-free assay, competition with immobilised ligand",1 µM,remaining binding,81%
CN(C)c1ncc(F)c(-c2cnn3ncccc23)n1,LCK,cell-free assay,1 µM,remaining signal,76%
CC(=O)C1=C(C)N(c2cccc(C(F)(F)F)c2)C(=O)N[C@@H]1c1ccc(C#N)nc1,LCK,"cell-free assay, competition with immobilised ligand",1 µM,remaining binding,100%
Cc1ccc(Nc2nccc(N(C)c3ccc4c(C)n(C)nc4c3)n2)cc1S(N)(=O)=O,LCK,"enzyme activity, inhibitor",10 µM,inhibition,99%
C[C@@H]1CN(c2cc(-c3nn(C)c4ccc(OC5(C)CC5)cc34)ncn2)C[C@H](C)O1,LCK,"cell-free assay, competition with immobilised ligand",1 µM,remaining binding,94%
Cc1ccc(C(=O)NCc2ccsc2)cc1C#Cc1cn(C(C)C)c2ncnc(N)c12,LCK,"enzyme activity, inhibitor",1 µM,activity vs control,3%
O=C(Nc1cccnn1)N1CC(C/C=C/c2cncc(Oc3ccc(C(F)(F)F)cn3)n2)C1,LCK,"cell-free assay, competition with immobilised ligand",1 µM,remaining binding,100%
CC1CCCN1c1nccc(-c2cnn3ncccc23)n1 (stereo not shown),LCK,cell-free assay,1 µM,remaining signal,100%
CNCc1ccc(-c2cc(-c3nc(-c4ccc(S(=O)(=O)C(C)C)cc4)cnc3N)on2)cc1,LCK,"enzyme activity, inhibitor",2 µM,inhibition,64%
CN(C)CC#Cc1ccc(OCCCc2sc(N3CCc4cccc(C(=O)Nc5nc6ccccc6s5)c4C3)nc2C(=O)O)c(F)c1,LCK,"cell-free assay, competition with immobilised ligand",1 µM,remaining binding,100%
C=CC(=O)Nc1cc(Nc2nccc(Nc3cc(Cl)c(F)cc3C(C)(C)O)n2)c(OC)cc1N1CC[C@@H](N(C)C)C1,LCK phosphorylated,"enzyme activity, inhibitor",1 µM,inhibition,5%
